Only some compounds are listed: those with a hit (about 1.3% of all), similar ones and a draw of the others.
hiPSC survival = increases survival of single human iPS cells; hiPSC single-cell survival, ATPlite luminescence; 100% = ROCK inhibitor wells, 0% = DMSO; survival enhancement, % at 20 µM; 360,000 compounds, 0.044% hits; in the data active = survival enhancement above about 18%;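 note: cells exposed to compounds for 16 hours before the ATP read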
SKN-1 block = blocks SKN-1 activity in C. elegans. 360,000 compounds, 0.49% hits. inhibition, % at 21.8 µM. C. elegans VP596 Pgst-4::GFP/RFP ratio, acrylamide-induced, 24 h;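 active = interference check ratio from 0.5 to 1.5 plus GFP to RFP signal ratio inhibition reaching or exceeding a fixed threshold, cut at about 30% in these data, passing the limit was not always enough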
FAS TE block = FAS thioesterase (human) inhibition; P49327; recombinant FAS-TE, OMFH fluorogenic substrate, fluorescence endpoint; AID 602261; inhibition, % at 15 µM; 360,000 compounds, 0.67% hits;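 active = compounds whose normalised, plate-corrected inhibition of enzyme fluorescence in the single-dose primary screen is 50% or more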;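 note: 0% = DMSO with enzyme and 100% = substrate without enzyme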
DAGLB inh = blocks human DAGLB lipase activity; 340,000 compounds, 0.059% hits; Q8NCG7; inhibition, % at 5.17 µM; HEK293T DAGLB membrane lysate, EnzChek fluorogenic substrate; in the data active = inhibition above about 34%;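 note: 0% = enzyme with vehicle and 100% = wells lacking enzyme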
MT1-MMP act inh = inhibitors of human MT1-MMP activation | P50281 | HT1080 RFP-PRO-GFP cells, GFP/RFP ratio fluorescence, overnight; percent of plate control window, DMSO zero | GFP/RFP ratio change, % at 20 µM | 360,000 compounds, 0.061% hits;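 active = GFP/RFP ratio change of at least 30% with cell ATP level not reduced by more than half and red fluorescence within 50% of control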
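Material: RFP-PRO-GFP reporter HT1080 cells. Dosing: single-point 20 µM compound, 1% DMSO. Controls: DMSO and RFP-L50D-GFP cell wells. Timing: cells overnight before dosing, compound overnight, 37 °C, 5% CO2. Measure: GFP/RFP fluorescence ratio.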
* = called active by the depositor; x = not tested or not shown.

SMILES	hiPSC survival	SKN-1 block	FAS TE block	DAGLB inh	MT1-MMP act inh
S=c1[nH]nc(-c2ccco2)n1/N=C/c1ccc(Cl)c(Cl)c1	-1	-2	22	3	x
CCN(CCO)CC1CCCC2CCCCC21 (centres undefined)	-2	-3	-6	x	8
O=C(Nc1ccc2snnc2c1)N1CCSCC1	2	39*	-4	1	4
CCOc1ccccc1-n1nnnc1SCC(=O)N(C)C1CCS(=O)(=O)C1 (centres undefined)	3	-6	-9	1	1
Cn1nc(C2CC2)cc1NC(=O)C1(C)CCN1C(=O)Cc1ccc(-c2ccccc2)cc1 (centres undefined)	-1	1	7	x	2
CCN1CCN(c2ncnc3c2c(-c2ccccc2)cn3-c2ccc(F)cc2)CC1	0	52*	6	1	-7
Cc1cnc(CNC(=O)C2(C)CCCN2CC(C)C)cn1 (centres undefined)	-2	16	-6	x	-1
COc1ccc(C(=O)N2CCN(Cc3ccccc3)CC2)cc1[N+](=O)[O-]	0	-11	1	1	8
C(=C\c1nc(-c2cccnc2)no1)/c1ccccc1	1	66*	7	-4	1
CCn1c2ccccc2c2cc(NC(=O)CSc3nnc(-c4ccc(OC)c(OC)c4)n3N)ccc21	1	36*	-24	0	-1
CCN(CC)c1ccc(N=Nc2ncn[nH]2)cc1	-2	46*	-3	x	28
COc1ccc(-c2ccc(NS(=O)(=O)c3cc([N+](=O)[O-])c(C)c([N+](=O)[O-])c3)cc2)nn1	0	12	59*	7	1
C[C@@H]1CCCCO[C@H](CN(C)Cc2ccc(C(=O)O)cc2)[C@H](C)CN([C@@H](C)CO)C(=O)c2cc(NC(=O)Nc3ccc(C(F)(F)F)cc3)ccc2O1	0	-12	-1	-1	6
S=C(Nc1ccccn1)c1ccccn1	-1	39*	-3	-5	5
CN1/C(=C\C(=O)CSc2nnc(NCc3ccccc3)s2)C(C)(C)c2ccccc21	0	45*	12	2	7
COc1ccc(S(=O)(=O)N(CC(=O)NCC2CCCO2)c2ccc(Cl)cc2)cc1 (centres undefined)	0	9	-4	2	-2
O=C1C(Nc2ccccc2)=C(N2CCCCC2)C(=O)c2ccccc21	-5	15	2	0	-15
Cc1ccc(Nc2nc(N)nc(CN3CCN(c4ccccc4)CC3)n2)cc1Cl	-1	33	21	4	-8
O=C(CC(c1ccccc1)c1ccccc1)NCCOCc1ccccc1	0	-1	10	-4	0
O=C(Nc1ccc(Cl)cc1)C1=Cc2cc(Cl)ccc2OC1	0	13	29	-18	2
O=C1[C@H]2[C@@H](c3ccc(Cl)cc3)N3C(=O)N(c4cccc(Br)c4)C(=O)[C@@]3(Cc3ccc(Cl)cc3)[C@H]2C(=O)N1C1CCCCC1	-3	9	91*	-1	-5
CC(=O)N1CCN(c2ccc(NCc3ccccc3)cc2)CC1	-3	38*	-7	6	9
CN(C1=C(N2CCCCC2)C(=O)c2ccccc2C1=O)c1ccccc1	-1	0	31	38*	4
CCOCC(=O)Nc1cccc(Br)c1	0	37*	-1	-3	-2
Cc1nn(-c2ccccc2)c(N2CCCC2)c1/C=N/NC(=O)c1cc(-c2ccccc2)nc2ccccc12	-1	18	43	-1	-10
SMILES	hiPSC survival	SKN-1 block	FAS TE block	DAGLB inh	MT1-MMP act inh
Cn1c(-c2ccc(Br)o2)nc2cc(Br)ccc21	-1	43*	2	-2	7
CC1(C(=O)O)CCN1C(=O)COc1ccc(Cl)cc1 (centres undefined)	0	-2	-10	x	-2
O=C(Nc1ccccc1)C1CC(=O)N(C2CCCCC2)C1 (centres undefined)	-2	42*	-3	-1	0
CCN1C(=O)[C@H]2[C@@H](c3ccc(OC)cc3)N[C@]3(CCCN(Cc4ccc(F)cc4)C3=O)[C@H]2C1=O	3	4	-8	0	-1
COC(=O)c1[nH]c(C)c(/C(O)=C2\C(=O)C(=O)N(CCCN3CCOCC3)C2c2ccccn2)c1C (centres undefined)	4	38*	-9	-1	-1
c1ccc(Oc2cc(-c3ccccc3)ncn2)cc1	3	50*	6	-7	5
Clc1ccc(Nc2ncnc3c2cnn3-c2ccccc2)cc1	0	37*	28	-11	-6
CCC1CSC(Nc2ccc(C(=O)/C=C/c3ccc(Oc4ccccc4)cc3)cc2)=N1 (centres undefined)	-3	15	22	3	-5
CCOC(=O)Nc1nc(-c2ccc(F)cc2F)cs1	-1	56*	-1	-8	0
O=C(NCc1cccnc1)c1ccc(-c2ccc(F)c(F)c2)c2ccoc12	-2	28	5	x	5
O=C(c1cccc(F)c1)N1CCN(c2cccc(C(F)(F)F)c2)CC1	1	39*	9	-9	1
CSCC[C@@H](CO)NC(=O)[C@H]1O[C@@H](n2ccc(N)nc2=O)[C@H](O)[C@@H]1O	-1	2	-7	x	-1
Clc1ccccc1-c1ccc(CN2CCN(c3ccccc3)CC2)o1	1	38*	22	-18	-2
Cc1ccc([C@@H]2C[C@H]3[C@@H](CN2S(=O)(=O)c2ccc(Cl)cc2)C(=O)C[C@@H](c2ccc(C)cc2)N3S(=O)(=O)c2ccc(Cl)cc2)cc1	28*	3	13	-31	-1
CCOc1ccc(OCC)c(NC(=O)CSCC(=O)O)c1	5	36*	-1	0	1
COc1ccc(C(=O)c2cc([N+](=O)[O-])ccc2N2CCOCC2)cc1	-2	6	23	-2	10
O=C(NCc1ccccn1)c1cccc(S(=O)(=O)N2CCCCC2)c1	-1	6	-8	0	1
Clc1ccc(C#Cc2cccnc2)cc1	0	75*	8	-4	-1
CCNC(=O)NC(=O)COC(=O)c1ccccc1SCC(=O)NC(=O)NCC	2	-7	-4	1	35*
c1cc2c(nn1)CCc1nonc1-2	-2	44*	0	-2	x
CC1(C)Cc2c(C#N)c(NCC3CCCO3)nc(-c3ccco3)c2CO1 (centres undefined)	20*	2	-6	-2	-5
COc1ccc2[nH]c3c(c2c1)CCN1C(=O)C(CC(=O)NCc2ccc(OC)c(OC)c2)C[C@H](C(=O)N2CCOCC2)[C@@]31CCC1CCCC1 (some centres undefined)	-4	12	43	2	-10
COc1ccc(N2CCN(C(=O)/C=C/[C@H]3O[C@@H](n4ccc(=O)[nH]c4=O)[C@H](O)[C@@H]3O)CC2)cc1	-1	-5	-8	x	3
Cc1sc(NC(=O)c2ccco2)c(C(c2cccnc2)N2CCCC2)c1C (centres undefined)	-1	30*	9	3	2
CCCC(C(=O)Nc1ccc(S(=O)(=O)N2CCOCC2)cc1)c1ccccc1 (centres undefined)	0	37*	26	-2	-9
CCCn1cnc2cc(NCc3cccc(OC)c3O)ccc21	0	35*	-8	3	7
O=S1(=O)CC(c2ccccc2)=NN=C(c2ccccc2)C1	-3	36*	-8	-6	4
COc1ccc(NC(=O)CN(C)Cc2cccs2)cc1Cl	0	-13	7	-10	5
